{
  "source": "paper PMC7723234",
  "about": "(Journal of medicinal chemistry, 2019)",
  "key": {"SW620": {"test_system": "SW620", "assay": "γ-H2AX DNA damage assay", "assay_type": "cell-based", "conditions": "concentration range 0–40 μM"}, "hTopoIIα": {"target": "hTopoIIα (Homo sapiens, UniProt P11388)", "sequence (P11388 whole entry)": "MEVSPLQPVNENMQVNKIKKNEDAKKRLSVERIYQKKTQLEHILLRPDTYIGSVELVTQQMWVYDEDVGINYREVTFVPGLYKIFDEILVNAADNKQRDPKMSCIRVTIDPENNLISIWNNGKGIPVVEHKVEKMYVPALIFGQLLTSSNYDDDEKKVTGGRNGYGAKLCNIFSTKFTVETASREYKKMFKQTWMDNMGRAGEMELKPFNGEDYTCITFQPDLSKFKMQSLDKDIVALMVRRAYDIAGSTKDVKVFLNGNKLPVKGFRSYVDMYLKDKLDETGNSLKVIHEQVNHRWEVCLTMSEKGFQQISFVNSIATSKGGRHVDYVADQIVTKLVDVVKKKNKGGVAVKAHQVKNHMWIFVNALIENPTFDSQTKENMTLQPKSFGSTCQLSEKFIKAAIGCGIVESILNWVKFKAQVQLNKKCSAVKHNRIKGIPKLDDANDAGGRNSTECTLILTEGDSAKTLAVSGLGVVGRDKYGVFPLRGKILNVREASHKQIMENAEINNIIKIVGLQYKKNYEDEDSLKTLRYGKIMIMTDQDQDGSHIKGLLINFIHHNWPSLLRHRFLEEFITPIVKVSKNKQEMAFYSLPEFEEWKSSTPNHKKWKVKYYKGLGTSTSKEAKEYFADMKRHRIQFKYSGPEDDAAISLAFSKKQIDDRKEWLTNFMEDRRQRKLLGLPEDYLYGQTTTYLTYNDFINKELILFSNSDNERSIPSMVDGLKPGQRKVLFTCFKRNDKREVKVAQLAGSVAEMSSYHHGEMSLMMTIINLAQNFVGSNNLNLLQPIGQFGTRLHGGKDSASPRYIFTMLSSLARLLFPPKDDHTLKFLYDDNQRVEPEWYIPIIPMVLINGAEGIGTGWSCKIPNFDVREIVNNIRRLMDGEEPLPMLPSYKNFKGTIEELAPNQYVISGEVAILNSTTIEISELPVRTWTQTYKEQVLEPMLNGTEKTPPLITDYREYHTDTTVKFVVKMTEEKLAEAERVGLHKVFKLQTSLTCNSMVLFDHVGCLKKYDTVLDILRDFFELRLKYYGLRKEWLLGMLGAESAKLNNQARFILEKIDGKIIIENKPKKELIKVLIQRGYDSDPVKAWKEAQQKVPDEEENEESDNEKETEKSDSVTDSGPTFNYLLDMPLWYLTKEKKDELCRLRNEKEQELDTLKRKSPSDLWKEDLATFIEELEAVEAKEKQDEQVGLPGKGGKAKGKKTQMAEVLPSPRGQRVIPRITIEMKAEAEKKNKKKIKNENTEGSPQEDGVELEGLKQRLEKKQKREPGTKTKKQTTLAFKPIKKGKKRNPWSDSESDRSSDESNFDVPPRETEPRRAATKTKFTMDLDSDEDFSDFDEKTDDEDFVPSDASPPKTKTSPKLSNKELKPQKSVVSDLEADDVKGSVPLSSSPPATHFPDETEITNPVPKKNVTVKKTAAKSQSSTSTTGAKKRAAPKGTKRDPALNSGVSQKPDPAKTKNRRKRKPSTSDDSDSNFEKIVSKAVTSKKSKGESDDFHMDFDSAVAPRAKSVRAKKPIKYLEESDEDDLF", "assay": "TOP2A ATPase assay", "assay_type": "biochemical", "conditions": "ATP hydrolysis, Vmax unchanged, KM shifts"}, "In vivo PK studies": {"assay": "In vivo PK studies", "conditions": "female CD-1 mice, single IP 50 mg/kg, plasma", "outline": "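Female CD-1 mice got one IP dose of 50 mg/kg in 100% DMSO. Blood was sampled from 0.25–24 h, three mice per time point (21 per compound), into sodium heparin. Plasma was spun out (1800xg, 10 min, 4 °C), frozen at −80 °C, mixed 1:1 with ACN acidified with formic or trifluoroacetic acid (0.1%, varying by compound), centrifuged and analysed by LC-MS/MS.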"}, "SW620 cells": {"test_system": "SW620 cells", "assay": "Tumor organoid CSC stemness assay", "assay_type": "cell-based", "conditions": "SW620 cells pretreated 24 h, colonies over seven days, vs DMSO"}, "[1]": {"test_system": "caspase 3 and 7 activity in SW620 tumor organoids", "assay": "Tumor organoid caspase 3/7 activity", "assay_type": "cell-based", "conditions": "higher doses, vs DMSO", "outline": "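SW620 cells were seeded at 2,000/well in round-bottom ultra-low-attachment 384-well plates in RPMI-1640 with 5% FBS and 2% Matrigel, grown 72 h, then treated with a range of doses for 72 h. Caspase-Glo 3/7 was added 1:1, plates shaken 30 min, and luminescence read. Staurosporine served as positive control and 0.4% DMSO as negative control.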"}, "Human TOP2A": {"target": "Human TOP2A (Homo sapiens, UniProt P11388)", "sequence (P11388 whole entry)": "as above", "assay": "TOP2A decatenation assay", "assay_type": "biochemical", "conditions": "screen at 30 μM / SAR discussion", "outline": "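For screening, TOP2A (3U/reaction) was preincubated 20 min at 37 °C with 30 μM test compound in 1.2% DMSO. Then 2 mM ATP and 35 ng kDNA were added for 1 h at 37 °C. Products ran on 0.8% agarose in TBE with 0.2 μg/mL ethidium bromide (1 h, 100 V), and decatenated bands were compared with vehicle. Dose-responses used 2-fold dilutions (58.6 nM–30 μM) and 4U enzyme.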"}, "[2]": {"test_system": "TOP2A-dependent TCF-transcription in SW620-TOP tumor organoids", "assay": "3D tumor organoid TOPflash reporter assay", "assay_type": "cell-based", "outline": "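SW620 cells stably carrying pCDH-TOPflash-luc-EF1-puro were seeded at 5,000 cells/well in ultra-low-attachment U-bottom wells, centrifuged, given 2% Matrigel (final) and grown 72 h in phenol red-free RPMI-1640 with 5% FBS. Organoids were treated 72 h. One-Glo luciferase and CellTiter-Glo 3D were added 1:1 and luminescence read. TCF signal was normalised to viability, then to DMSO controls.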"}, "SW620 tumor organoids": {"test_system": "SW620 tumor organoids", "assay": "SW620 tumor organoid growth in volume", "assay_type": "cell-based", "conditions": "72 h, vs DMSO"}, "[3]": {"assay": "Microsome stability studies", "assay_type": "in vitro ADME", "conditions": "mouse microsomes; for microsomal stability (in words): Phase I, 0 to 60 min", "outline": "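Female CD-1 mouse liver microsomes (0.5 mg/mL) with 1.5 mM NADPH in 0.1 M phosphate buffer, pH 7.4, were pre-warmed 5 min at 37 °C. Reactions were started with 1 μg/mL test compound and run at 37 °C. Aliquots taken over 0–60 min were quenched with equal-volume acetonitrile and centrifuged (20,000g, 10 min) for LCMS. Compound-stability controls under reaction conditions were included.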"}, "[4]": {"assay": "Compound aqueous solubility in PBS", "assay_type": "physicochemical", "conditions": "ratio to prototype 7", "outline": "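Test compound (1 mg) was dissolved in 200 μL 10% DMSO in PBS, pH 7.4, and equilibrated as for the 1-propanol solutions (18 h, 25 °C), then centrifuged. The UV absorption spectrum was compared with a fully saturated 1-propanol solution, and solubility was calculated by linear regression.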"}, "[5]": {"test_system": "TOP2A mediated TCF-transcription", "conditions": "cited from earlier work"}, "[6]": {"conditions": "cited from earlier work"}, "[7]": {"conditions": "cited from earlier work", "remark": "listed apart in the source"}},
  "note": "Entries after “also recorded” stand apart in the source; their conditions may differ.",
  "data": [
    {"smiles": "CC(=O)Nc1ccc2c(-c3cc(F)ccc3O)ccnc2c1O", "note": "[Compound 7, 7-Acetamido-4-(5-fluoro-2-hydroxyphenyl)-8-hydroxyquinoline]", "values": [
      {"measurement": "DNA double stranded breaks (H2AX S139 phosphorylation immunofluorescence)", "setting": "SW620", "result": "do not cause DNA DSBs"},
      {"measurement": "mode of TOP2A inhibition", "setting": "hTopoIIα", "result": "competitive mode of inhibition"},
      {"measurement": "CL", "setting": "In vivo PK studies", "result": 64.5, "unit": "mL/min/kg"},
      {"measurement": "colony formation (clonogenic assay)", "setting": "SW620 cells", "result": "inhibit colony formation"},
      {"measurement": "induction of apoptosis (caspase 3 and 7 cleavage) in words", "setting": "[1]", "result": "induce apoptosis"},
      {"measurement": "inhibition of TOP2A decatenation (in words)", "setting": "Human TOP2A", "result": "complete inhibition"},
      {"measurement": "inhibition of TOP-activity (TOPflash) in words", "setting": "[2]", "result": "significantly inhibit"},
      {"measurement": "tumor organoid growth in volume", "setting": "SW620 tumor organoids", "result": "significantly inhibited tumor organoid growth"},
      {"measurement": "microsomal stability (in words)", "setting": "[3]", "result": "metabolized faster within the first 30 minutes"}
    ]},
    {"smiles": "CC(=O)Nc1ccc2c(-c3ccccc3)ccnc2c1O", "note": "[Compound 28, 7-Acetamido-4-(phenyl)-8-hydroxyquinoline]", "values": [
      {"measurement": "microsomal stability (in words)", "setting": "[3]", "result": "biphasic kinetics"}
    ]},
    {"smiles": "CC(=O)Nc1ccc2c(-c3ccc(F)cc3)ccnc2c1O", "note": "[Compound 30, 7-Acetamido-4-(4-fluorophenyl)-8-hydroxyquinoline]", "values": [
      {"measurement": "inhibition of TOP2A decatenation (in words)", "setting": "Human TOP2A", "result": "activity is lost"}
    ]},
    {"smiles": "CC(=O)Nc1ccc2c(-c3cccc(C(F)(F)F)c3)ccnc2c1O", "note": "[Compound 31, 7-Acetamido-4-((3-trifluoromethyl)phenyl)-8-hydroxyquinoline]", "values": [
      {"measurement": "inhibition of TOP2A decatenation (in words)", "setting": "Human TOP2A", "result": "excellent inhibitory activity"},
      {"measurement": "microsomal stability (in words)", "setting": "[3]", "result": "not readily transformed by Phase I metabolic enzymes"}
    ]},
    {"smiles": "CC(=O)Nc1ccc2c(-c3ccc(C(F)(F)F)cc3)ccnc2c1O", "note": "[Compound 32, 7-Acetamido-4-((4-trifluoromethyl)phenyl)-8-hydroxyquinoline]", "values": [
      {"measurement": "inhibition of TOP2A decatenation (in words)", "setting": "Human TOP2A", "result": "excellent inhibitory activity"}
    ]},
    {"smiles": "CC(=O)Nc1ccccc1-c1ccnc2c(O)c(NC(C)=O)ccc12", "note": "[Compound 34, 7-Acetamido-4-(2-acetamidophenyl)-8-hydroxyquinoline]", "values": [
      {"measurement": "inhibition of TOP2A decatenation (in words)", "setting": "Human TOP2A", "result": "significant loss of activity"}
    ]},
    {"smiles": "CC(=O)Nc1ccc(-c2ccnc3c(O)c(NC(C)=O)ccc23)cc1", "note": "[Compound 35, 7-Acetamido-4-(4-acetamidophenyl)-8-hydroxyquinoline]", "values": [
      {"measurement": "inhibition of TOP2A decatenation (in words)", "setting": "Human TOP2A", "result": "restored inhibitory activity"},
      {"measurement": "microsomal stability (in words)", "setting": "[3]", "result": "not readily transformed by Phase I metabolic enzymes"}
    ]},
    {"smiles": "CC(=O)Nc1cccc(-c2ccnc3c(O)c(NC(C)=O)ccc23)c1", "note": "[Compound 36, 7-Acetamido-4-(3-acetamidophenyl)-8-hydroxyquinoline]", "values": [
      {"measurement": "inhibition of TOP2A decatenation (in words)", "setting": "Human TOP2A", "result": "significant loss of activity"}
    ]},
    {"smiles": "CC(=O)Nc1ccc2c(-c3cc(C(F)(F)F)ccc3O)ccnc2c1O", "note": "[Compound 37, 7-Acetamido-4-(2-hydroxy-5-trifluoromethylphenyl)-8-hydroxyquinoline]", "values": [
      {"measurement": "inhibition of TOP2A decatenation (in words)", "setting": "Human TOP2A", "result": "excellent inhibitory activity"}
    ]},
    {"smiles": "CC(=O)Nc1ccc2c(-c3cc(Cl)ccc3O)ccnc2c1O", "note": "[Compound 38, 7-Acetamido-4-(5-chloro-2-hydroxyphenyl)-8-hydroxyquinoline]", "values": [
      {"measurement": "inhibition of TOP2A decatenation (in words)", "setting": "Human TOP2A", "result": "did not inhibit"}
    ]},
    {"smiles": "O=C(CCN1CCOCC1)Nc1ccc2c(-c3cc(F)ccc3O)ccnc2c1O", "note": "[Compound 42, 4-(5-fluoro-2-hydroxyphenyl)-8-hydroxy-7-(3-(morpholin-4-yl)propanamido)quinoline]", "values": [
      {"measurement": "CL", "setting": "In vivo PK studies", "result": 62.2, "unit": "mL/min/kg"},
      {"measurement": "solubility in PBS compared to prototype 7", "setting": "[4]", "result": 3.4, "unit": "times"},
      {"measurement": "induction of apoptosis (caspase 3 and 7 cleavage) in words", "setting": "[1]", "result": "induce apoptosis"},
      {"measurement": "tumor organoid growth in volume", "setting": "SW620 tumor organoids", "result": "significantly inhibited tumor organoid growth"},
      {"measurement": "microsomal stability (in words)", "setting": "[3]", "result": "least stable"}
    ]},
    {"smiles": "CC(=O)Nc1ccc2c(-c3cc4ccccc4o3)ccnc2c1O", "note": "[Compound 53, 7-Acetamido-4-(2-benzofuranyl)-8-hydroxyquinoline]", "values": [
      {"measurement": "CL", "setting": "In vivo PK studies", "result": 283.2, "unit": "mL/min/kg"},
      {"measurement": "inhibition of TOP2A decatenation (in words)", "setting": "Human TOP2A", "result": "complete inhibitory activity"},
      {"measurement": "microsomal stability (in words)", "setting": "[3]", "result": "not readily transformed by Phase I metabolic enzymes"}
    ]},
    {"smiles": "CC(=O)Nc1ccc2c(-c3cc4ccccc4s3)ccnc2c1O", "note": "[Compound 54, 7-Acetamido-4-(benzo[b]thiophen-2-yl)-8-hydroxyquinoline]", "values": [
      {"measurement": "inhibition of TOP2A decatenation (in words)", "setting": "Human TOP2A", "result": "inhibition was lost"}
    ]},
    {"smiles": "CC(=O)Nc1ccc2c(-c3ccco3)ccnc2c1O", "note": "[Compound 55, 7-Acetamido-4-(2-furanyl)-8-hydroxyquinoline]", "values": [
      {"measurement": "inhibition of TOP2A decatenation (in words)", "setting": "Human TOP2A", "result": "significant loss of activity"}
    ]},
    {"smiles": "CC(=O)Nc1ccc2c(-c3ccsc3)ccnc2c1O", "note": "[Compound 58, 7-Acetamido-4-(thiophen-3-yl)-8-hydroxyquinoline]", "values": [
      {"measurement": "inhibition of TOP2A decatenation (in words)", "setting": "Human TOP2A", "result": "improves activity compared to the 3-furanyl analog 56"},
      {"measurement": "microsomal stability (in words)", "setting": "[3]", "result": "metabolized faster within the first 30 minutes; also recorded: biphasic kinetics"}
    ]},
    {"smiles": "O=C(CN1CCOCC1)Nc1ccc2c(-c3cc4ccccc4o3)ccnc2c1O", "note": "[Compound 60, 4-(2-benzofuranyl)-8-hydroxy-7-(2-(morpholin-4-yl)acetamido)quinoline]", "values": [
      {"measurement": "CL", "setting": "In vivo PK studies", "result": 137, "unit": "mL/min/kg"},
      {"measurement": "induction of apoptosis (caspase 3 and 7 cleavage) in words", "setting": "[1]", "result": "induce apoptosis"},
      {"measurement": "tumor organoid growth in volume", "setting": "SW620 tumor organoids", "result": "significantly inhibited tumor organoid growth"},
      {"measurement": "microsomal stability (in words)", "setting": "[3]", "result": "not readily transformed by Phase I metabolic enzymes"}
    ]},
    {"smiles": "O=C(CCN1CCOCC1)Nc1ccc2c(-c3cc4ccccc4o3)ccnc2c1O", "note": "[Compound 61, 4-(2-benzofuranyl)-8-hydroxy-7-(3-(morpholin-4-yl)propanamido)quinoline]", "values": [
      {"measurement": "CL", "setting": "In vivo PK studies", "result": 61.8, "unit": "mL/min/kg"},
      {"measurement": "half-life at 1 μg/mL", "setting": "[3]; female, CD-1, mouse, pH 7.4", "result": 15, "unit": "min"},
      {"measurement": "microsomal stability (in words)", "setting": "[3]", "result": "not readily transformed by Phase I metabolic enzymes"}
    ]},
    {"smiles": "COc1cc([C@@H]2c3cc4c(cc3[C@@H](O[C@@H]3O[C@@H]5CO[C@@H](C)O[C@H]5[C@H](O)[C@H]3O)[C@H]3COC(=O)[C@H]23)OCO4)cc(OC)c1O", "note": "[etoposide]", "values": [
      {"measurement": "effect on TOP2A mediated TCF-transcription", "setting": "[5]", "result": "do not inhibit"}
    ]},
    {"smiles": "O=C1NC(=S)NC(=O)C1C(=O)Nc1ccccc1", "note": "[merbarone]", "values": [
      {"measurement": "effect on TOP2A mediated TCF-transcription", "setting": "[5]", "result": "do not inhibit"}
    ]},
    {"smiles": "Cn1ccc2c(c1=O)C(=O)c1nccc3c1c-2nc1ccccc13", "note": "[neo, neoamphimedine]", "values": [
      {"measurement": "DNA double stranded breaks (H2AX S139 phosphorylation immunofluorescence)", "setting": "SW620", "result": "do not cause DNA DSBs"},
      {"measurement": "mode of TOP2A inhibition", "setting": "hTopoIIα", "result": "competitive mode of inhibition"},
      {"measurement": "solubility in water", "setting": "[6]", "result": "insoluble"},
      {"measurement": "metabolic stability", "setting": "[7]", "result": "metabolically unstable"},
      {"measurement": "effect on TOP2A mediated TCF-transcription", "setting": "[5]", "result": "prevents TCF-transcription"}
    ]}
  ]
}
